Laboratory results as given in ChEMBL document CHEMBL1139850, “Hypoxia-selective antitumor agents: norsesterterpene peroxides from the marine sponge Diacarnus levii preferentially suppress the growth of tumor cells under hypoxic conditions” (J Nat Prod, 2007).
The source made the active and inactive calls. The calls are words filed in the database; no cut-off is given here.

How the values were obtained:
T47D [1] = assay: Antiproliferative activity against human T47D cells under normoxic condition; type: functional, cell-based
Method in brief: (§1)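 Human prostate (DU145, PC-3) and breast (MCF-7, MDA-MB-231, T47D) carcinoma cells were grown in DMEM/F12 with 10% FCS and Pen/Strep. They were seeded at 30,000 cells/well and left overnight. Compound was added with DMSO up to 0.6% final, and plates went 48 h at 37 °C, hypoxic (1% O2:5% CO2:94% N2) or normoxic (5% CO2:95% air). Read-out was neutral red, A540 corrected at 630 nm, in quadruplicate.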

T47D [2] = assay: Antiproliferative activity against T47D cells at 12. 7 uM; type: functional, Homo sapiens
T47D [3] = assay: Antiproliferative activity against human T47D cells under hypoxic condition; type: functional, cell-based; method in brief: as §1
MDA-MB-231 [4] = assay: Antiproliferative activity against human MDA-MB-231 cells under normoxic condition; type: functional, cell-based; method in brief: as §1
PC-3 [5] = assay: Antiproliferative activity against human PC3 cells under normoxic condition; type: functional, cell-based; method in brief: as §1
DU-145 [6] = assay: Antiproliferative activity against human DU145 cells under hypoxic condition; type: functional, cell-based; method in brief: as §1
Homo sapiens [7] = organism: Homo sapiens; assay: Inhibition of hypoxia-induced HIF1 activation at 12. 7 uM
Method in brief: (§2)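 HIF-1 activity was read in transfected cells by a luciferase reporter after a 16 h compound exposure under hypoxia (1% O2:5% CO2:94% N2). Normoxic (5% CO2:95% air) and hypoxia-mimetic (10 µM 1,10-phenanthroline) conditions were run alongside.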

MCF7 [8] = assay: Antiproliferative activity against human MCF7 cells under normoxic condition; type: functional, cell-based; method in brief: as §1
MDA-MB-231 [9] = assay: Antiproliferative activity against human MDA-MB-231 cells under hypoxic condition; type: functional, cell-based; method in brief: as §1
DU-145 [10] = assay: Antiproliferative activity against human DU145 cells under normoxic condition; type: functional, cell-based; method in brief: as §1
PC-3 [11] = assay: Antiproliferative activity against human PC3 cells under hypoxic condition; type: functional, cell-based; method in brief: as §1
MCF7 [12] = assay: Antiproliferative activity against human MCF7 cells under hypoxic condition; type: functional, cell-based; method in brief: as §1
MDA-MB-231 [13] = assay: Antiproliferative activity against human MDA-MB-231 cells at 0.3 uM; type: functional, cell-based; method in brief: as §1
Homo sapiens [14] = organism: Homo sapiens; assay: Inhibition of hypoxia induced HIF-1 activation at 1.27 uM; method in brief: as §2
T47D [15] = assay: Antiproliferative activity against T47D cells at 1.27 uM; type: functional, cell-based; conditions: Homo sapiens
T47D [16] = assay: Antiproliferative activity against T47D cells after 16 hrs at 12. 7 uM; type: functional, Homo sapiens

SMILES | IC50 (T47D [1]) | Activity (T47D [2]) | IC50 (T47D [3]) | IC50 (MDA-MB-231 [4]) | IC50 (PC-3 [5]) | IC50 (DU-145 [6]) | inhibition (Homo sapiens [7]) | IC50 (MCF7 [8]) | IC50 (MDA-MB-231 [9]) | IC50 (DU-145 [10]) | IC50 (PC-3 [11]) | IC50 (MCF7 [12]) | Activity (MDA-MB-231 [13]) | Activity (Homo sapiens [14]) | Activity (T47D [15]) | Activity (T47D [16])
C=C1CCCC(C)(C)C1CCC(C)CCC[C@@]1(C)CC[C@H]([C@H](C)C(=O)OC)OO1 (relative stereo) [DIACARNOXIDE A] | 14.7 µM | <=30% | 26.9 µM | 17.8 µM | > 30 µM | > 30 µM | < 30% | > 30 µM | 17.8 µM | > 30 µM | > 30 µM | > 30 µM | – | – | – | –
C=C1CCCC(C)(C)C1CCC(C)CCC[C@@]1(C)CC[C@H]([C@H](C)C(=O)O)OO1 (relative stereo) [DIACARNOXIDE B] | 5.6 µM | – | 6 µM | 13.3 µM | 16.7 µM | 5.3 µM | 95% | 13.8 µM | 5.6 µM | 6.6 µM | 12.9 µM | 6.6 µM | Active | inactive | inactive | 97%
COC(=O)[C@@H](C)[C@H]1CC[C@](C)(CCCC(C)CCC2=C(C)CCCC2(C)C)OO1 (relative stereo) [DIACARNOXIDE C] | – | <=30% | – | – | – | – | < 30% | – | – | – | – | – | – | – | – | –
COC(=O)[C@@H](C)[C@H]1CC[C@](C)(CCC/C(C)=C/CC2C(C)=CCCC2(C)C)OO1 (relative stereo) [DIACARNOXIDE D] | – | <=30% | – | – | – | – | < 30% | – | – | – | – | – | – | – | – | –
